{"source": "ChEMBL document CHEMBL1154279", "about": "“Cytotoxic compounds from the stems of Cinnamomum tenuifolium” (J Nat Prod, 2009)", "type_in_all_cases": "functional", "key": {"DU-145 [1]": {"test_system": "DU-145", "test": "Cell cycle arrest in human DU145 cells assessed as accumulation of cells at G2/M phase at 1 uM after 24 hrs using propidium iodide stain by flow cytometry", "in_short": "(§1)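 DU145 cells treated with 1, 5, 10 or 100 µM for 24 or 72 h; vehicle 1% DMSO in water. Adherent and floating cells pooled, fixed in PBS-MeOH (1:2) at 4 °C for at least 18 h, then stained 30 min at room temperature in the dark with propidium iodide 50 µg/mL plus RNase A 50 µg/mL. Flow cytometry, excitation 488 nm, emission above 580 nm, doublets gated out. Sub-G1 region taken as DNA damage; at least three runs.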"}, "DU-145 [2]": {"test_system": "DU-145", "test": "Cell cycle arrest in human DU145 cells assessed as accumulation of cells at sub-G1 phase at 5 uM after 24 hrs using propidium iodide stain by flow cytometry", "in_short": "as §1"}, "DU-145 [3]": {"test_system": "DU-145", "test": "Cell cycle arrest in human DU145 cells assessed as accumulation of cells at G1 phase at 5 uM after 24 hrs using propidium iodide stain by flow cytometry", "in_short": "as §1"}, "DU-145 [4]": {"test_system": "DU-145", "test": "Cell cycle arrest in human DU145 cells assessed as accumulation of cells at S phase at 5 uM after 24 hrs using propidium iodide stain by flow cytometry", "in_short": "as §1"}, "DU-145 [5]": {"test_system": "DU-145", "test": "Cell cycle arrest in human DU145 cells assessed as accumulation of cells at G2/M phase at 5 uM after 24 hrs using propidium iodide stain by flow cytometry", "in_short": "as §1"}, "DU-145 [6]": {"test_system": "DU-145", "test": "Cell cycle arrest in human DU145 cells assessed as accumulation of cells at sub-G1 phase at 10 uM after 24 hrs using propidium iodide stain by flow cytometry", "in_short": "as §1"}, "DU-145 [7]": {"test_system": "DU-145", "test": "Cell cycle arrest in human DU145 cells assessed as accumulation of cells at G1 phase at 10 uM after 24 hrs using propidium iodide stain by flow cytometry", "in_short": "as §1"}, "DU-145 [8]": {"test_system": "DU-145", "test": "Cell cycle arrest in human DU145 cells assessed as accumulation of cells at S phase at 10 uM after 24 hrs using propidium iodide stain by flow cytometry", "in_short": "as §1"}, "DU-145 [9]": {"test_system": "DU-145", "test": "Cell cycle arrest in human DU145 cells assessed as accumulation of cells at G2/M phase at 10 uM after 24 hrs using propidium iodide stain by flow cytometry", "in_short": "as §1"}, "DU-145 [10]": {"test_system": "DU-145", "test": "Cell cycle arrest in human DU145 cells assessed as accumulation of cells at sub-G1 phase at 100 uM after 24 hrs using propidium iodide stain by flow cytometry", "in_short": "as §1"}, "DU-145 [11]": {"test_system": "DU-145", "test": "Cell cycle arrest in human DU145 cells assessed as accumulation of cells at G1 phase at 100 uM after 24 hrs using propidium iodide stain by flow cytometry", "in_short": "as §1"}, "DU-145 [12]": {"test_system": "DU-145", "test": "Cell cycle arrest in human DU145 cells assessed as accumulation of cells at S phase at 100 uM after 24 hrs using propidium iodide stain by flow cytometry", "in_short": "as §1"}, "DU-145 [13]": {"test_system": "DU-145", "test": "Cell cycle arrest in human DU145 cells assessed as accumulation of cells at G2/M phase at 100 uM after 24 hrs using propidium iodide stain by flow cytometry", "in_short": "as §1"}, "DU-145 [14]": {"test_system": "DU-145", "test": "Cell cycle arrest in human DU145 cells assessed as accumulation of cells at G2/M phase at 100 uM after 72 hrs using propidium iodide stain by flow cytometry", "in_short": "as §1"}, "DU-145 [15]": {"test_system": "DU-145", "test": "Cell cycle arrest in human DU145 cells assessed as accumulation of cells at S phase at 100 uM after 72 hrs using propidium iodide stain by flow cytometry", "in_short": "as §1"}, "DU-145 [16]": {"test_system": "DU-145", "test": "Cell cycle arrest in human DU145 cells assessed as accumulation of cells at G1 phase at 100 uM after 72 hrs using propidium iodide stain by flow cytometry", "in_short": "as §1"}, "DU-145 [17]": {"test_system": "DU-145", "test": "Cell cycle arrest in human DU145 cells assessed as accumulation of cells at sub-G1 phase at 100 uM after 72 hrs using propidium iodide stain by flow cytometry", "in_short": "as §1"}, "DU-145 [18]": {"test_system": "DU-145", "test": "Cell cycle arrest in human DU145 cells assessed as accumulation of cells at G2/M phase at 10 uM after 72 hrs using propidium iodide stain by flow cytometry", "in_short": "as §1"}, "DU-145 [19]": {"test_system": "DU-145", "test": "Cell cycle arrest in human DU145 cells assessed as accumulation of cells at S phase at 10 uM after 72 hrs using propidium iodide stain by flow cytometry", "in_short": "as §1"}, "DU-145 [20]": {"test_system": "DU-145", "test": "Cell cycle arrest in human DU145 cells assessed as accumulation of cells at G1 phase at 10 uM after 72 hrs using propidium iodide stain by flow cytometry", "in_short": "as §1"}, "DU-145 [21]": {"test_system": "DU-145", "test": "Cell cycle arrest in human DU145 cells assessed as accumulation of cells at sub-G1 phase at 10 uM after 72 hrs using propidium iodide stain by flow cytometry", "in_short": "as §1"}, "DU-145 [22]": {"test_system": "DU-145", "test": "Cell cycle arrest in human DU145 cells assessed as accumulation of cells at G2/M phase at 5 uM after 72 hrs using propidium iodide stain by flow cytometry", "in_short": "as §1"}, "DU-145 [23]": {"test_system": "DU-145", "test": "Cell cycle arrest in human DU145 cells assessed as accumulation of cells at S phase at 5 uM after 72 hrs using propidium iodide stain by flow cytometry", "in_short": "as §1"}, "DU-145 [24]": {"test_system": "DU-145", "test": "Cell cycle arrest in human DU145 cells assessed as accumulation of cells at G1 phase at 5 uM after 72 hrs using propidium iodide stain by flow cytometry", "in_short": "as §1"}, "DU-145 [25]": {"test_system": "DU-145", "test": "Cell cycle arrest in human DU145 cells assessed as accumulation of cells at sub-G1 phase at 5 uM after 72 hrs using propidium iodide stain by flow cytometry", "in_short": "as §1"}, "DU-145 [26]": {"test_system": "DU-145", "test": "Cell cycle arrest in human DU145 cells assessed as accumulation of cells at G2/M phase at 1 uM after 72 hrs using propidium iodide stain by flow cytometry", "in_short": "as §1"}}, "data": [{"smiles": "CCCCCCCCCCCCCCCCCCCCCCCC/C=C(/C(=O)OC)[C@@H](O)C(C)=O", "note": "[SECOTENUIFOLIDE A]", "values": [{"measurement": "Activity", "setting": "DU-145 [1]", "result": 43.3, "unit": "%"}, {"measurement": "Activity", "setting": "DU-145 [2]", "result": 19.02, "unit": "%"}, {"measurement": "Activity", "setting": "DU-145 [3]", "result": 34.96, "unit": "%"}, {"measurement": "Activity", "setting": "DU-145 [4]", "result": 4.96, "unit": "%"}, {"measurement": "Activity", "setting": "DU-145 [5]", "result": 37.88, "unit": "%"}, {"measurement": "Activity", "setting": "DU-145 [6]", "result": 19.72, "unit": "%"}, {"measurement": "Activity", "setting": "DU-145 [7]", "result": 36.97, "unit": "%"}, {"measurement": "Activity", "setting": "DU-145 [8]", "result": 3.8, "unit": "%"}, {"measurement": "Activity", "setting": "DU-145 [9]", "result": 36.57, "unit": "%"}, {"measurement": "Activity", "setting": "DU-145 [10]", "result": 24.88, "unit": "%"}, {"measurement": "Activity", "setting": "DU-145 [11]", "result": 35.57, "unit": "%"}, {"measurement": "Activity", "setting": "DU-145 [12]", "result": 10.04, "unit": "%"}, {"measurement": "Activity", "setting": "DU-145 [13]", "result": 26.4, "unit": "%"}, {"measurement": "Activity", "setting": "DU-145 [14]", "result": 30, "unit": "%"}, {"measurement": "Activity", "setting": "DU-145 [15]", "result": 5.38, "unit": "%"}, {"measurement": "Activity", "setting": "DU-145 [16]", "result": 28.57, "unit": "%"}, {"measurement": "Activity", "setting": "DU-145 [17]", "result": 32.57, "unit": "%"}, {"measurement": "Activity", "setting": "DU-145 [18]", "result": 30.83, "unit": "%"}, {"measurement": "Activity", "setting": "DU-145 [19]", "result": 3.62, "unit": "%"}, {"measurement": "Activity", "setting": "DU-145 [20]", "result": 48.3, "unit": "%"}, {"measurement": "Activity", "setting": "DU-145 [21]", "result": 16.18, "unit": "%"}, {"measurement": "Activity", "setting": "DU-145 [22]", "result": 31.74, "unit": "%"}, {"measurement": "Activity", "setting": "DU-145 [23]", "result": 4.05, "unit": "%"}, {"measurement": "Activity", "setting": "DU-145 [24]", "result": 48.96, "unit": "%"}, {"measurement": "Activity", "setting": "DU-145 [25]", "result": 14.24, "unit": "%"}, {"measurement": "Activity", "setting": "DU-145 [26]", "result": 33.68, "unit": "%"}]}]}
